Laboratory results published in PMC9063861 (RSC Advances, 2019).
pKi: −log10 of the molar value.

Columns and labels:
[1] = molecular target: T1, Horseradish peroxidase (HRP) (Armoracia rusticana, UniProt P00433); experiment: Kinetics of the oxidation of flavones catalyzed by HRP; format: biochemical
T1 sequence (P00433 31-338 limits assumed): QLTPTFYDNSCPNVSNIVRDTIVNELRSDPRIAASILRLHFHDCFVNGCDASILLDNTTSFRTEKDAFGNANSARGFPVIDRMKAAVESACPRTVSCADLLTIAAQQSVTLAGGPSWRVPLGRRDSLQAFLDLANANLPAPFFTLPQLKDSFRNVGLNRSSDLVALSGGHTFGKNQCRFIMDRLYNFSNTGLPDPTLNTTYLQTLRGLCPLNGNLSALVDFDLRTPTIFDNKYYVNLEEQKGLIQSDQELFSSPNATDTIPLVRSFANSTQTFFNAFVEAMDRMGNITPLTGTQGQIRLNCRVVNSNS
How it was run: (§1)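 Horseradish peroxidase, >250 U mg−1. Oxidation products were quantified by LC-MS/MS using ESI in negative mode with multiple reaction monitoring. The mobile phase was acetonitrile–0.1% formic acid (aq) at 450 μL min−1. Nitrogen served as curtain and collision gas, at 13 and 6 psi respectively.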

[2] = molecular target: Laccase from Trametes versicolor; experiment: Kinetics of the oxidation of flavones catalyzed by laccase; format: biochemical
How it was run: as §1, with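 “Laccase from Trametes versicolor, 120” for “Horseradish peroxidase, >250”, “g−1.” for “mg−1.”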

| kinetic model of oxidation by HRP [1] | kinetic model of oxidation by laccase [2] | K m ([2]; formation of the named product) [mM] | pKi ([2]; read-out: Ki (inhibitory effect on laccase)) | K m ([1]; formation of the named product) [mM] | n (Hill kinetic model) ([1]; formation of the named product) | Structure (SMILES) |
| --- | --- | --- | --- | --- | --- | --- |
| Hill kinetic model | Hill-kinetic model | – | – | – | – | O=c1c(-c2ccc(O)cc2)coc2cc(O)ccc12 [compound 10, daidzein] |
| substrate inhibition kinetics | Hill-kinetic model | – | – | – | – | O=C(/C=C/c1ccc(O)cc1)c1ccc(O)cc1O [compound 12, isoliquiritigenin] |
| substrate inhibition kinetics | – | – | – | – | – | O=C1C[C@@H](c2ccc(O)cc2)Oc2cc(O)cc(O)c21 [compound 8, naringenin] |
| – | substrate inhibition kinetic model | 8.288 ± 0.401 | 2.78 | – | – | O=c1c(O)c(-c2ccc(O)cc2)oc2cc(O)cc(O)c12 [compound 5, kaempferol] |
| Hill kinetic model | – | – | – | 0.1635 | 2.944 | O=c1cc(-c2ccc(O)cc2)oc2cc(O)cc(O)c12 [compound 1, apigenin] |
